Results from ChEMBL document CHEMBL5030522, “A Convenient Chemoenzymatic Preparation of Chimeric Macrocyclic Peptide Antibiotics with Potent Activity against Gram-Negative Pathogens” (2021).
In brackets after ≈: the same amount, converted by molar mass. Numbered stars: 1 amine (or outer) side, 2 acyl side, 3 side chain; on linkers, the order of the positions; unused ones are H or OH. Bridge positions count the residues as written; N and C are the ends. Square brackets hold non-standard residues; d marks the D form. Peptide text beside a SMILES is read from it. I, II: the chains in the order shown. X2 = NC(=O)[C@H](Cc1cn(CC(=O)[*:2])nn1)N[*:1]; Tle = CC(C)(C)[C@H](N)C(=O)O; dDab = NCC[C@@H](N)C(=O)O; hSer = N[C@@H](CCO)C(=O)O; Dab = NCC[C@H](N)C(=O)O

Columns and labels:
Type in all cases: functional
[1] = system: Pseudomonas aeruginosa; experiment: Antibacterial activity against Pseudomonas aeruginosa producing NDM1 assessed as inhibition of bacterial growth after 16 hrs by broth microdilution method
Procedure, shortened: (§1)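 CLSI broth microdilution. Strains grown from glycerol stocks on blood agar 16 h at 37 °C; colonies used to inoculate CAMHB containing 10 mg L–1 Mg2+ and 25 mg L–1 Ca2+. Peptides dissolved in CAMHB with 0.002% (v/v) final polysorbate-80, serially diluted in polypropylene plates; inoculum 5 × 10^5 CFU mL–1. Sealed, 16 h at 37 °C, growth scored visually. MIC in μg/mL; three or more measurements on multiple days.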

[2] = system: Escherichia coli; experiment: Antibacterial activity against Escherichia coli producing NDM1 assessed as inhibition of bacterial growth after 16 hrs by broth microdilution method; procedure, shortened: as §1
[3] = system: Escherichia coli; experiment: Antibacterial activity against Escherichia coli producing MCR3 assessed as inhibition of bacterial growth after 16 hrs by broth microdilution method
Procedure, shortened: (§2)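 MIC per CLSI broth microdilution. Strains streaked from glycerol stocks on blood agar, 16 h at 37 °C. Single colonies inoculated into cation-adjusted Mueller-Hinton broth (10 mg L–1 Mg2+, 25 mg L–1 Ca2+). Peptides serially diluted in this broth with 0.002% (v/v) final polysorbate-80 in polypropylene plates. Inoculum 5 × 10^5 CFU mL–1. Plates sealed, 16 h at 37 °C, growth scored visually. MIC in μg/mL, triplicates on two separate days.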

[4] = system: Acinetobacter baumannii; experiment: Antibacterial activity against Acinetobacter baumannii ATCC 9955 assessed as inhibition of bacterial growth after 16 hrs by broth microdilution method; procedure, shortened: as §2
[5] = system: Klebsiella pneumoniae; experiment: Antibacterial activity against Klebsiella pneumoniae producing NDM1 assessed as inhibition of bacterial growth after 16 hrs by broth microdilution method; procedure, shortened: as §2
[6] = system: Acinetobacter baumannii; experiment: Antibacterial activity against multidrug-resistant Acinetobacter baumannii assessed as inhibition of bacterial growth after 16 hrs by broth microdilution method; procedure, shortened: as §1
[7] = system: Escherichia coli; experiment: Antibacterial activity against Escherichia coli producing MCR2 assessed as inhibition of bacterial growth after 16 hrs by broth microdilution method; procedure, shortened: as §2
[8] = system: Acinetobacter baumannii; experiment: Antibacterial activity against Acinetobacter baumannii ATCC 17978 assessed as inhibition of bacterial growth after 16 hrs by broth microdilution method; procedure, shortened: as §2
[9] = system: Pseudomonas aeruginosa; experiment: Antibacterial activity against Pseudomonas aeruginosa M-120 assessed as inhibition of bacterial growth after 16 hrs by broth microdilution method; procedure, shortened: as §2
[10] = system: Klebsiella pneumoniae; experiment: Antibacterial activity against Klebsiella pneumoniae ATCC 11228 assessed as inhibition of bacterial growth after 16 hrs by broth microdilution method; procedure, shortened: as §2
[11] = system: Staphylococcus aureus; experiment: Antibacterial activity against methicillin resistant Staphylococcus aureus USA300 by measuring MIC after 16 hrs by broth microdilution method; procedure, shortened: as §1
[12] = system: Escherichia coli; experiment: Antibacterial activity against Escherichia coli producing MCR1 assessed as inhibition of bacterial growth after 16 hrs by broth microdilution method; procedure, shortened: as §2
[13] = system: Pseudomonas aeruginosa; experiment: Antibacterial activity against Pseudomonas aeruginosa NRZ 08418 producing NDM1 assessed as inhibition of bacterial growth after 16 hrs by broth microdilution method; procedure, shortened: as §2
[14] = system: Escherichia coli; experiment: Antibacterial activity against Escherichia coli ATCC 35218 assessed as inhibition of bacterial growth after 16 hrs by broth microdilution method; procedure, shortened: as §2
[15] = system: Acinetobacter baumannii; experiment: Antibacterial activity against Acinetobacter baumannii NRZ 00687 producing NDM2 assessed as inhibition of bacterial growth after 16 hrs by broth microdilution method; procedure, shortened: as §2
[16] = system: Pseudomonas aeruginosa; experiment: Antibacterial activity against Pseudomonas aeruginosa ATCC 27853 assessed as inhibition of bacterial growth after 16 hrs by broth microdilution method; procedure, shortened: as §2

| SMILES | MIC [1] | MIC [2] | MIC [3] | MIC [4] | MIC [5] | MIC [6] | MIC [7] | MIC [8] | MIC [9] | MIC [10] | MIC [11] | MIC [12] | MIC [13] | MIC [14] | MIC [15] | MIC [16] |
| --- | --- | --- | --- | --- | --- | --- | --- | --- | --- | --- | --- | --- | --- | --- | --- | --- |
| CC(C)C[C@@H]1NC(=O)[C@@H](Cc2ccccc2)NC(=O)[C@H](CCN)NC(=O)[C@@H](NC(=O)[C@H](CCN)NC(=O)[C@@H](NC(=O)[C@H](CCN)NC(=O)CC[C@@H]2NC(=O)[C@H](CCN)NC(=O)[C@H](Cc3ccc(O)cc3)NC(=O)[C@H]([C@@H](C)O)NC(=O)[C@H](C(C)C)NC(=O)[C@@H]3CCCN3C(=O)[C@@H](C)NC(=O)[C@H](CO)NC(=O)[C@H](C)NC(=O)[C@H](C(C)(C)C)NC(=O)[C@H](CCO)NC(=O)[C@H](Cc3c[nH]c4ccccc34)NC(=O)[C@H](CCO)NC(=O)[C@@H](CCN)NC2=O)[C@@H](C)O)CCNC(=O)[C@H]([C@@H](C)O)NC(=O)[C@H](CCN)NC(=O)[C@H](CCN)NC1=O (I: cyclo([dDab][hSer]W[hSer][Tle]AS[dA]PVTY[Dab]E) / II: [Dab]T[Dab][Dab][Dab][dF]L[Dab][Dab]T; amide I:14-II:N; lactam II:4-II:C) | 0.8 µg/mL (≈ 0.312 µM) | 0.1 µg/mL (≈ 0.039 µM) | 0.4 µg/mL (≈ 0.156 µM) | 0.2 µg/mL (≈ 0.0779 µM) | 0.4 µg/mL (≈ 0.156 µM) | 0.4 µg/mL (≈ 0.156 µM) | 0.4 µg/mL (≈ 0.156 µM) | 0.4 µg/mL (≈ 0.156 µM) | 1.6 µg/mL (≈ 0.624 µM) | 0.2 µg/mL (≈ 0.0779 µM) | > 6.4 µg/mL | – | – | – | – | – |
| CC(C)C[C@@H]1NC(=O)[C@@H](CC(C)C)NC(=O)[C@H](CCN)NC(=O)[C@@H](NC(=O)[C@H](CCN)NC(=O)[C@@H](NC(=O)[C@H](CCN)NC(=O)CC[C@@H]2NC(=O)[C@H](CCN)NC(=O)[C@H](Cc3ccc(O)cc3)NC(=O)[C@H]([C@@H](C)O)NC(=O)[C@H](C(C)C)NC(=O)[C@@H]3CCCN3C(=O)[C@@H](C)NC(=O)[C@H](CO)NC(=O)[C@H](C)NC(=O)[C@H](C(C)(C)C)NC(=O)[C@H](CCO)NC(=O)[C@H](Cc3c[nH]c4ccccc34)NC(=O)[C@H](CCO)NC(=O)[C@@H](CCN)NC2=O)[C@@H](C)O)CCNC(=O)[C@H]([C@@H](C)O)NC(=O)[C@H](CCN)NC(=O)[C@H](CCN)NC1=O (I: cyclo([dDab][hSer]W[hSer][Tle]AS[dA]PVTY[Dab]E) / II: [Dab]T[Dab][Dab][Dab][dL]L[Dab][Dab]T; amide I:14-II:N; lactam II:4-II:C) | 0.4 µg/mL (≈ 0.158 µM) | 0.1 µg/mL (≈ 0.0395 µM) | 0.2 µg/mL (≈ 0.079 µM) | 0.2 µg/mL (≈ 0.079 µM) | 0.8 µg/mL (≈ 0.316 µM) | 0.2 µg/mL (≈ 0.079 µM) | 0.2 µg/mL (≈ 0.079 µM) | – | – | – | > 6.4 µg/mL | 0.2 µg/mL (≈ 0.079 µM) | 0.8 µg/mL (≈ 0.316 µM) | 0.2 µg/mL (≈ 0.079 µM) | – | – |
| CC(C)C[C@@H]1NC(=O)[C@@H](CC(C)C)NC(=O)[C@H](CCN)NC(=O)[C@@H](NC(=O)Cn2cc(C[C@H](NC(=O)CC[C@@H]3NC(=O)[C@H](CCN)NC(=O)[C@H](Cc4ccc(O)cc4)NC(=O)[C@H]([C@@H](C)O)NC(=O)[C@H](C(C)C)NC(=O)[C@@H]4CCCN4C(=O)[C@@H](C)NC(=O)[C@H](CO)NC(=O)[C@H](C)NC(=O)[C@H](C(C)(C)C)NC(=O)[C@H](CCO)NC(=O)[C@H](Cc4c[nH]c5ccccc45)NC(=O)[C@H](CCO)NC(=O)[C@@H](CCN)NC3=O)C(N)=O)nn2)CCNC(=O)[C@H]([C@@H](C)O)NC(=O)[C@H](CCN)NC(=O)[C@H](CCN)NC1=O (I: cyclo([dDab][hSer]W[hSer][Tle]AS[dA]PVTY[Dab]E) / II: [Dab][Dab][dL]L[Dab][Dab]T; linker I:14-II:N via X2; lactam II:1-II:C) | 32 µg/mL (≈ 13.2 µM) | – | 64 µg/mL (≈ 26.4 µM) | 64 µg/mL (≈ 26.4 µM) | – | 32 µg/mL (≈ 13.2 µM) | 32 µg/mL (≈ 13.2 µM) | – | 64 µg/mL (≈ 26.4 µM) | 16 µg/mL (≈ 6.6 µM) | > 64 µg/mL | – | 64 µg/mL (≈ 26.4 µM) | – | 64 µg/mL (≈ 26.4 µM) | 64 µg/mL (≈ 26.4 µM) |
| CC(C)[C@@H]1NC(=O)[C@@H]2CCCN2C(=O)[C@@H](C)NC(=O)[C@H](CO)NC(=O)[C@H](C)NC(=O)[C@H](C(C)(C)C)NC(=O)[C@H](CCO)NC(=O)[C@H](Cc2c[nH]c3ccccc23)NC(=O)[C@H](CCO)NC(=O)[C@@H](CCN)NC(=O)[C@H](CCC(N)=O)NC(=O)[C@H](CCN)NC(=O)[C@H](Cc2ccc(O)cc2)NC(=O)[C@H]([C@@H](C)O)NC1=O (cyclo([dDab][hSer]W[hSer][Tle]AS[dA]PVTY[Dab]Q)) | – | – | – | – | – | – | – | – | – | – | > 64 µg/mL | – | – | – | – | – |
